Data: ChEMBL document CHEMBL1140485, “MexAB-OprM specific efflux pump inhibitors in Pseudomonas aeruginosa. Part 7: highly soluble and in vivo active quaternary ammonium analogue D13-9001, a potential preclinical candidate” (Bioorg Med Chem, 2007)
Converted amounts (≈) assume the structure as drawn. Each block holds one molecule with its values, some of them ahead of it.

How the values were obtained:
Pseudomonas aeruginosa [1] = assay: Inhibition of Pseudomonas aeruginosa PAM1723 MexAB-OprM assessed as drug level required to decrease MIC of levofloxacin in presence of 0.125% HAS
Outline: (§1)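 P. aeruginosa PAM1723 overexpresses MexAB-OprM, with MexCD-OprJ and MexEF-OprN disrupted. The partner antibiotic's MIC was measured with and without inhibitor by NCCLS broth microdilution in Mueller–Hinton broth. Inoculum was 1 × 10⁶ CFU/mL, incubated 18 h at 37 °C, and growth was read visually. The value is the minimum inhibitor concentration that lowers the partner's MIC 8-fold (MPC₈).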

Pseudomonas aeruginosa [2] = assay: Inhibition of Pseudomonas aeruginosa PAM1723 MexAB-OprM assessed as drug level required to decrease MIC of aztreonam; outline: as §1
Pseudomonas aeruginosa [3] = assay: Inhibition of Pseudomonas aeruginosa PAM1723 MexAB-OprM assessed as drug level required to decrease MIC of levofloxacin; outline: as §1
[4] = Aqueous solubility at pH 6.8; type: physicochemical; settings: buffer
Rattus norvegicus [5] = assay: Half life in Sprague-Dawley rat at 1.25 mg/kg, iv; type: ADME, organism-based; design: dose 1.25 mg/kg, route intravenous; settings: in vivo
Outline: (§2)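 Rats received a 2 h intravenous infusion at 1.25, 5 or 20 mg/kg, given with AZT 1000 mg/kg in 40 mL/kg 0.0005 N NaOH-saline. Blood was drawn at 40, 80 and 120 min into the infusion, then 0.25, 0.5, 1, 2 and 4 h after it ended. Plasma was stored at −20 °C and extracted with MeCN using propranolol as internal standard.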

[6] = AUC (0 to infinity) in Sprague-Dawley rat at 20 mg/kg, iv; type: ADME, organism-based; design: time infinity, dose 20 mg/kg, route intravenous; settings: plasma
Outline: (§3)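 Rats (SD) given compound by 2 h intravenous infusion with AZT 1000 mg/kg, in 40 mL/kg 0.0005 N NaOH-saline. Blood sampled at 40, 80 and 120 min into infusion and 0.25, 0.5, 1, 2 and 4 h after its end. Plasma stored at −20 °C, spiked with propranolol internal standard, extracted with MeCN and centrifuged before analysis.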

[7] = AUC (0 to infinity) in Sprague-Dawley rat at 5 mg/kg, iv; type: ADME, organism-based; design: time infinity, dose 5 mg/kg, route intravenous; settings: plasma; outline: as §3
Rattus norvegicus [8] = assay: Half life in Sprague-Dawley rat at 20 mg/kg, iv; type: ADME, organism-based; design: dose 20 mg/kg, route intravenous; settings: in vivo; outline: as §2
[9] = Volume of distribution at steady state (0 to infinity) in cynomolgus monkey at 5 mg/kg, iv; type: ADME, organism-based, Macaca fascicularis; design: dose 5 mg/kg, route intravenous; settings: in vivo, read-out: Vdss
Outline: (§4)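 Monkeys received a 1 h intravenous infusion at 1 or 5 mg/kg in 10 mL/kg saline. Plasma was processed as for the rat samples: centrifuged, stored at −20 °C, then MeCN extraction with propranolol internal standard.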

[10] = Drug level in cynomolgus monkey serum at 5 mg/kg, iv after 1 hr; type: ADME, organism-based, Macaca fascicularis; design: dose 5 mg/kg, route intravenous; settings: read-out: Activity; outline: as §4
[11] = Half life in cynomolgus monkey at 1 mg/kg, iv; type: ADME, organism-based, Macaca fascicularis; design: dose 1 mg/kg, route intravenous; settings: in vivo; outline: as §4
[12] = Clearance (0 to infinity) in cynomolgus monkey at 1 mg/kg, iv; type: ADME, organism-based, Macaca fascicularis; design: dose 1 mg/kg, route intravenous; settings: in vivo; outline: as §4
Rattus norvegicus [13] = assay: Volume of distribution at steady state (0 to infinity) in Sprague-Dawley rat at 20 mg/kg, iv; type: ADME, organism-based; design: dose 20 mg/kg, route intravenous; settings: in vivo; outline: as §2
Rattus norvegicus [14] = assay: Volume of distribution at steady state (0 to infinity) in Sprague-Dawley rat at 5 mg/kg, iv; type: ADME, organism-based; design: dose 5 mg/kg, route intravenous; settings: in vivo; outline: as §2
[15] = Drug level in cynomolgus monkey serum at 1 mg/kg, iv after 1 hr; type: ADME, organism-based, Macaca fascicularis; design: dose 1 mg/kg, route intravenous; settings: read-out: Activity; outline: as §4
[16] = Drug level in Sprague-Dawley rat serum at 20 mg/kg, iv after 2 hrs; type: ADME, organism-based; design: dose 20 mg/kg, route intravenous; settings: read-out: Activity; outline: as §2
[17] = Volume of distribution at steady state (0 to infinity) in cynomolgus monkey at 1 mg/kg, iv; type: ADME, organism-based, Macaca fascicularis; design: dose 1 mg/kg, route intravenous; settings: in vivo, read-out: Vdss; outline: as §4
[18] = AUC (0 to infinity) in Sprague-Dawley rat at 1.25 mg/kg, iv; type: ADME, organism-based; design: time infinity, dose 1.25 mg/kg, route intravenous; settings: plasma; outline: as §3
Mus musculus [19] = assay: Toxicity in mouse assessed as lethal effect at 100 mg/kg, iv; type: organism-based; design: dose 100 mg/kg, route intravenous; settings: in vivo
Outline: (§5)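 Mice received a single intravenous dose at 50 or 100 mg/kg in groups of three. The read-out was the number of deaths per group.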

[20] = Drug level in Sprague-Dawley rat serum at 1.25 mg/kg, iv after 2 hrs; type: ADME, organism-based; design: dose 1.25 mg/kg, route intravenous; settings: read-out: Activity; outline: as §2
Rattus norvegicus [21] = assay: Mean residential time (0 to infinity) in Sprague-Dawley rat at 1.25 mg/kg, iv; type: ADME, organism-based; design: dose 1.25 mg/kg, route intravenous; settings: in vivo; outline: as §2
[22] = Mean residential time (0 to infinity) in cynomolgus monkey at 1 mg/kg, iv; type: ADME, organism-based, Macaca fascicularis; design: dose 1 mg/kg, route intravenous; settings: in vivo; outline: as §4
Rattus norvegicus [23] = assay: Volume of distribution at steady state (0 to infinity) in Sprague-Dawley rat at 1.25 mg/kg, iv; type: ADME, organism-based; design: dose 1.25 mg/kg, route intravenous; settings: in vivo; outline: as §2
[24] = Mean residential time (0 to infinity) in cynomolgus monkey at 5 mg/kg, iv; type: ADME, organism-based, Macaca fascicularis; design: dose 5 mg/kg, route intravenous; settings: in vivo; outline: as §4
[25] = Half life in cynomolgus monkey at 5 mg/kg, iv; type: ADME, organism-based, Macaca fascicularis; design: dose 5 mg/kg, route intravenous; settings: in vivo; outline: as §4
[26] = AUC (0 to infinity) in cynomolgus monkey at 1 mg/kg, iv; type: ADME, organism-based, Macaca fascicularis; design: time infinity, dose 1 mg/kg, route intravenous; settings: plasma
Outline: (§6)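 Monkeys given compound alone by 1 h intravenous infusion in 10 mL/kg saline. Plasma prepared and analysed as in the rat study: propranolol internal standard, MeCN extraction, centrifugation.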

[27] = AUC (0 to infinity) in cynomolgus monkey at 5 mg/kg, iv; type: ADME, organism-based, Macaca fascicularis; design: time infinity, dose 5 mg/kg, route intravenous; settings: plasma; outline: as §6
Rattus norvegicus [28] = assay: Half life in Sprague-Dawley rat at 5 mg/kg, iv; type: ADME, organism-based; design: dose 5 mg/kg, route intravenous; settings: in vivo; outline: as §2
[29] = Drug level in Sprague-Dawley rat serum at 5 mg/kg, iv after 2 hrs; type: ADME, organism-based; design: dose 5 mg/kg, route intravenous; settings: read-out: Activity; outline: as §2
[30] = Clearance (0 to infinity) in cynomolgus monkey at 5 mg/kg, iv; type: ADME, organism-based, Macaca fascicularis; design: dose 5 mg/kg, route intravenous; settings: in vivo; outline: as §4
Rattus norvegicus [31] = assay: Mean residential time (0 to infinity) in Sprague-Dawley rat at 5 mg/kg, iv; type: ADME, organism-based; design: dose 5 mg/kg, route intravenous; settings: in vivo; outline: as §2
Rattus norvegicus [32] = assay: Mean residential time (0 to infinity) in Sprague-Dawley rat at 20 mg/kg, iv; type: ADME, organism-based; design: dose 20 mg/kg, route intravenous; settings: in vivo; outline: as §2
Mus musculus [33] = assay: Toxicity in mouse assessed as lethal effect at 50 mg/kg, iv; type: organism-based; design: dose 50 mg/kg, route intravenous; settings: in vivo; outline: as §5

Activity (Pseudomonas aeruginosa [1]): 8 µg/mL
Activity (Pseudomonas aeruginosa [2]): 4 µg/mL
Activity (Pseudomonas aeruginosa [3]): 4 µg/mL
solubility [4]: 860 µg/mL (≈ 1240 µM)
SMILES: CC(C)(C)c1csc(NC(=O)c2ccn3c(=O)c(/C=C/c4nnn[nH]4)c(N4CCC[C@@H](CC(=O)NCC[N+](C)(C)CC(=O)[O-])C4)nc3c2)n1

solubility [4]: 547 µg/mL
SMILES: CC(C)(C)c1csc(NC(=O)c2ccn3c(=O)c(/C=C/c4nnn[nH]4)c(N4CCC[C@H](OC(=O)NCC[N+](C)(C)C)C4)nc3c2)n1

SMILES: CC(C)(C)c1csc(NC(=O)c2ccn3c(=O)c(/C=C/c4nnn[nH]4)c(N4CCC[C@@H](OC(=O)NCC[N+](C)(C)CC(=O)[O-])C4)nc3c2)n1
t1/2 (Rattus norvegicus [5]): 13.8 min
AUC(0-inf) [6]: 14200 ng·h/mL
AUC(0-inf) [7]: 3530 ng·h/mL
t1/2 (Rattus norvegicus [8]): 15 min
Vd [9]: 0.4 L/kg
concentration at 1 h [10]: 7640 ng/mL
half-life [11]: 16.8 min
clearance [12]: 11.2 mL/min/kg
Vdss (Rattus norvegicus [13]): 1.71 L/kg
Vdss (Rattus norvegicus [14]): 1.712 L/kg
concentration at 1 h [15]: 1220 ng/mL
concentration at 2 h [16]: 8040 ng/mL
Vd [17]: 0.414 L/kg
AUC(0-inf) [18]: 486 ng·h/mL
Activity (Mus musculus [19]): Non-toxic
concentration at 2 h [20]: 262 ng/mL
MRT (Rattus norvegicus [21]): 71.16 min
MRT inf [22]: 36.8 min
Vdss (Rattus norvegicus [23]): 3.049 L/kg
Activity (Pseudomonas aeruginosa [1]): 4 µg/mL
Activity (Pseudomonas aeruginosa [2]): 2 µg/mL
MRT inf [24]: 37.5 min
half-life [25]: 24.6 min
AUC(0-inf) [26]: 1490 ng·h/mL
AUC(0-inf) [27]: 7890 ng·h/mL
Activity (Pseudomonas aeruginosa [3]): 2 µg/mL
solubility [4]: 747 µg/mL (≈ 1080 µM)
t1/2 (Rattus norvegicus [28]): 10.8 min
concentration at 2 h [29]: 1840 ng/mL
clearance [30]: 10.7 mL/min/kg
MRT (Rattus norvegicus [31]): 72.54 min
MRT (Rattus norvegicus [32]): 72.9 min

Activity (Pseudomonas aeruginosa [1]): 16 µg/mL
Activity (Pseudomonas aeruginosa [2]): 4 µg/mL
Activity (Pseudomonas aeruginosa [3]): 8 µg/mL
solubility [4]: 170 µg/mL (≈ 245 µM)
SMILES: CC(C)(C)c1csc(NC(=O)c2ccn3c(=O)c(/C=C/c4nnn[nH]4)c(N4CCC(OC(=O)NCC[N+](C)(C)CC(=O)[O-])CC4)nc3c2)n1

Activity (Pseudomonas aeruginosa [1]): 4 µg/mL
Activity (Pseudomonas aeruginosa [2]): 2 µg/mL
Activity (Pseudomonas aeruginosa [3]): 4 µg/mL
solubility [4]: 610 µg/mL (≈ 862 µM)
SMILES: CC(C)(C)c1csc(NC(=O)c2ccn3c(=O)c(/C=C/c4nnn[nH]4)c(N4CCC[C@@H](OC(=O)NCCC[N+](C)(C)CC(=O)[O-])C4)nc3c2)n1

Activity (Pseudomonas aeruginosa [1]): > 16 µg/mL
Activity (Pseudomonas aeruginosa [2]): 8 µg/mL
Activity (Pseudomonas aeruginosa [3]): 16 µg/mL
Activity [4]: Not Active
SMILES: CC(C)(C)c1csc(NC(=O)c2ccn3c(=O)c(/C=C/c4nnn[nH]4)c(N4CCC/C(=C\C(=O)NCC[N+](C)(C)CC(=O)[O-])C4)nc3c2)n1

SMILES: CN(C)CCNC(=O)O[C@@H]1CCCN(c2nc3cc(C(=O)Nc4nc(C(C)(C)C)cs4)ccn3c(=O)c2/C=C/c2nnn[nH]2)C1
Activity (Pseudomonas aeruginosa [1]): 4 µg/mL
Activity (Pseudomonas aeruginosa [2]): 1 µg/mL
Activity (Pseudomonas aeruginosa [3]): 2 µg/mL
Activity (Mus musculus [33]): Non-toxic

Activity (Pseudomonas aeruginosa [1]): 2 µg/mL
Activity (Pseudomonas aeruginosa [2]): < 0.25 µg/mL
Activity (Pseudomonas aeruginosa [3]): 0.5 µg/mL
solubility [4]: 9.2 µg/mL (≈ 16.3 µM)
SMILES: CC(C)(C)c1csc(NC(=O)c2ccn3c(=O)c(/C=C/c4nnn[nH]4)c(N4CCC[C@@H](OC(N)=O)C4)nc3c2)n1

SMILES: CC(C)(C)c1csc(NC(=O)c2ccn3c(=O)c(/C=C/c4nnn[nH]4)c(N4CCC[C@@H](OC(=O)NCC[N+](C)(C)CC(N)=O)C4)nc3c2)n1
Activity (Mus musculus [19]): Non-toxic
Activity (Pseudomonas aeruginosa [1]): 4 µg/mL
Activity (Pseudomonas aeruginosa [2]): 4 µg/mL
Activity (Pseudomonas aeruginosa [3]): 4 µg/mL
solubility [4]: 95 µg/mL

Activity (Pseudomonas aeruginosa [1]): 4 µg/mL
Activity (Pseudomonas aeruginosa [2]): 2 µg/mL
Activity (Pseudomonas aeruginosa [3]): 2 µg/mL
SMILES: CC(C)(C)c1csc(NC(=O)c2ccn3c(=O)c(/C=C/c4nnn[nH]4)c(N4CCC[C@@H](OC(=O)NCC[N+](C)(C)C)C4)nc3c2)n1
